One series relates to cell culture. Conditions: ref [14] Iwasaki et al., 2014; cited from earlier work.
The test system of series [1] is MDA-MB-231 triple-negative breast cancer (TNBC) cells. Description: MTT cytotoxicity assay, MDA-MB-231. The series is classed as cell-based, human. The note with it: 72 h, 5% FBS. In outline: (§1)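 Cells plated at 5×10^3/well and attached overnight. Growth media were DMEM:F-12 (1:1) with 10% FBS for MDA-MB-231 and RPMI 1640 with 10% FBS for MCF-7. Test compound or DMSO vehicle applied for 72 h with 5% FBS. MTT added at 0.5 mg/mL final for 3 h at 37°C, 5% CO2, and formazan dissolved in DMSO. A570 read in three wells per condition and normalized to DMSO + 5% FBS. Mean ± SE of three experiments; one-way ANOVA with Bonferroni.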
Background: Tetrazolium dyes change colour on reduction, which living cells bring about.

The test system of series [2] is MCF-7 estrogen receptor positive breast cancer cells. Description: MTT cytotoxicity assay, MCF-7. The note with it: 72 h, 5% FBS. The series is classed as cell-based, human. The method, boiled down: as §1
Series [3] deals with T1, Sigma 2 receptor (Transmembrane Protein 97 (TMEM97)) (Rattus norvegicus, UniProt Q5U3Y7).
T1 sequence (Q5U3Y7 1-176): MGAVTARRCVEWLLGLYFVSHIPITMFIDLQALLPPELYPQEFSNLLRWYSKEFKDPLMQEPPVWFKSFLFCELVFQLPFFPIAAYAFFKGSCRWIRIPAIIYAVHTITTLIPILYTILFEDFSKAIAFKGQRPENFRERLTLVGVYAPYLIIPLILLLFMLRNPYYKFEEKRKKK
Kind of series: PDSP radioligand competition-binding assay, sigma 2. Conditions: 10 μM (primary criterion). In general terms: In a radioligand displacement assay an active substance lowers the binding of a labelled ligand.

Another series has as its system mice. Description: Open field locomotor behavior. The series is classed as in vivo, male C57Bl/6J mice. The note with it: ICV 20 μg, 10-minute open field, vs vehicle, unpaired t-test P>0.05. The method, boiled down:
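Male C57Bl/6J mice, 8–10 weeks old, fitted under isoflurane with a right lateral ventricle ICV cannula and allowed one week of recovery. After 1 h habituation in a dim room with 60 dB white noise, mice received 20 µg test compound in 0.5 µL 50% DMSO/50% aCSF over 2 min, or vehicle alone. Open field test began 5 min later; total distance travelled was scored blind. Cannula placement was checked at necropsy.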

The mark [4] stands for this setting: printed "15 M", mean of three experiments.

As for maedamide, the “antitumor cytotoxicity” value with cell culture was “only linear depsipeptide that exhibits antitumor cytotoxicity in cell culture”.

Turning to veraguamide C, the “effect on viability / toxicity in TNBC cells (words)” value was “selectively reduce viability” in series [1] and “similar, albeit minor, levels of toxicity” in series [1] (listed as veraguamide C). For the same substance, the “cytotoxicity, TNBC cells (MDA-MB-231)” value in series [1] (setting [4]) came to 53%. For the same substance, the “effect on viability / toxicity in MCF-7 (ER positive) cells” value in series [2] (listed as veraguamide C) was “mild toxicity”. Also, in series [2] (setting [4]), the “cytotoxicity, MCF7 cells” value is 65%. In addition, in series [3], the “Primary: Percent Inhibition of Binding” value is 65%. For the same substance, the “effect on locomotor behavior” value in the series on mice is listed as “no effect of veraguamide C on total distance traveled compared to vehicle”.

These data come from publication PMC11785078 (bioRxiv, 2025).
